Test results from ChEMBL document CHEMBL1649405, “Structure-activity relationships study of 6-chloro-4-(2-chlorophenyl)-3-(2-hydroxyethyl) quinolin-2(1H)-one derivatives as novel non-nucleoside anti-hepatitis B virus agents” (Eur J Med Chem, 2011).

System: not listed separately
Test: Cytotoxicity against human HepG2(2.2.15) cells
Assay type: cell-based
Conditions: not given
In short: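 HepG 2.2.15 cells in DMEM with 10% FBS, 37 °C, 5% CO2. CC50 = concentration killing 50% of cells. Mean of two independent experiments.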

Structure (SMILES) | CC50
O=C(CCOc1ccccc1)OCCc1c(-c2ccccc2Cl)c2cc(Cl)ccc2[nH]c1=O | 46 µM
C/C=C/C(=O)OCCc1c(-c2ccccc2Cl)c2cc(Cl)ccc2[nH]c1=O | 30 µM
O=c1c(CCO)c(-c2ccccc2Cl)c2cc(Cl)ccc2n1Cc1ccccc1 | 26 µM
CC(C)C(=O)OCCc1c(-c2ccccc2Cl)c2cc(Cl)ccc2[nH]c1=O | 62 µM
CC(=O)NCC(=O)OCCc1c(-c2ccccc2Cl)c2cc(Cl)ccc2[nH]c1=O | 110 µM
O=C(OCCc1c(-c2ccccc2Cl)c2cc(Cl)ccc2[nH]c1=O)C1CCCC1 | 46 µM
CC(=O)OCCc1c(-c2ccccc2Cl)c2cc(Cl)ccc2[nH]c1=O | 27 µM
O=C(O)Cc1c(-c2ccccc2Cl)c2cc(Cl)ccc2[nH]c1=O | 950 µM
Clc1ccc2nc3c(c(-c4ccccc4Cl)c2c1)CCS3 | > 2400 µM
O=C(/C=C/c1ccccc1)OCCc1c(-c2ccccc2Cl)c2cc(Cl)ccc2[nH]c1=O | 230 µM
O=C(/C=C/c1cccnc1)OCCc1c(-c2ccccc2Cl)c2cc(Cl)ccc2[nH]c1=O | 39 µM
O=CCc1c(-c2ccccc2Cl)c2cc(Cl)ccc2[nH]c1=O | 120 µM
C/C=C(\C)C(=O)OCCc1c(-c2ccccc2Cl)c2cc(Cl)ccc2[nH]c1=O | 350 µM
COCC(=O)OCCc1c(-c2ccccc2Cl)c2cc(Cl)ccc2[nH]c1=O | 74 µM
CC12CCC(C(=O)OCCc3c(-c4ccccc4Cl)c4cc(Cl)ccc4[nH]c3=O)(OC1=O)C2(C)C (stereo not drawn) | > 1800 µM
O=C(OCCc1c(-c2ccccc2Cl)c2cc(Cl)ccc2[nH]c1=O)c1cccs1 | > 1700 µM
O=C(OCCc1c(-c2ccccc2Cl)c2cc(Cl)ccc2[nH]c1=O)c1ccco1 | 98 µM
Clc1ccc2nc3c(c(-c4ccccc4Cl)c2c1)CCO3 | > 280 µM
O=c1c(CCO)c(-c2ccccc2Cl)c2cc(Cl)ccc2n1Cc1c(F)cccc1F | > 2300 µM

System: Hepatitis B virus
Test: Antiviral activity against Hepatitis B virus infected in human HepG2(2.2.15) cells assessed as inhibition of viral e antigen secretion after 6 days by ELISA
Assay type: functional, organism-based
Conditions: HepG2 2.2.15, 144 h
In short: (§1)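 HepG 2.2.15 cells in DMEM with 10% FBS, 37 °C, 5% CO2. Treated for 6 days with refeeding every other day. Culture medium centrifuged at 6000 g to clear debris. HBeAg or HBsAg measured by quantitative ELISA on a microplate reader. IC50 = concentration giving 50% inhibition of secretion. Mean of two independent experiments.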

Structure (SMILES) | IC50
CC(C)C(=O)OCCc1c(-c2ccccc2Cl)c2cc(Cl)ccc2[nH]c1=O | > 62 µM
CC(=O)NCC(=O)OCCc1c(-c2ccccc2Cl)c2cc(Cl)ccc2[nH]c1=O | > 110 µM
CC(=O)OCCc1c(-c2ccccc2Cl)c2cc(Cl)ccc2[nH]c1=O | > 27 µM
O=C(O)Cc1c(-c2ccccc2Cl)c2cc(Cl)ccc2[nH]c1=O | > 950 µM
Clc1ccc2nc3c(c(-c4ccccc4Cl)c2c1)CCS3 | > 2400 µM
O=C(/C=C/c1cccnc1)OCCc1c(-c2ccccc2Cl)c2cc(Cl)ccc2[nH]c1=O | 2200 µM
O=CCc1c(-c2ccccc2Cl)c2cc(Cl)ccc2[nH]c1=O | > 120 µM
COCC(=O)OCCc1c(-c2ccccc2Cl)c2cc(Cl)ccc2[nH]c1=O | > 74 µM
CC12CCC(C(=O)OCCc3c(-c4ccccc4Cl)c4cc(Cl)ccc4[nH]c3=O)(OC1=O)C2(C)C (stereo not drawn) | > 1800 µM
O=C(OCCc1c(-c2ccccc2Cl)c2cc(Cl)ccc2[nH]c1=O)c1cccs1 | > 1700 µM
Clc1ccc2nc3c(c(-c4ccccc4Cl)c2c1)CCO3 | > 280 µM
O=c1cc(-c2ccccc2Cl)c2cc(Cl)ccc2[nH]1 | > 1000 µM
O=c1c(CCO)c(-c2ccccc2Cl)c2cc(Cl)ccc2n1Cc1c(F)cccc1F | > 2300 µM
Nc1ccn([C@@H]2CS[C@H](CO)O2)c(=O)n1 [LAMIVUDINE] | 30000 µM

Next, values leading:

IC50 | Structure (SMILES)
35 µM | O=C(CCOc1ccccc1)OCCc1c(-c2ccccc2Cl)c2cc(Cl)ccc2[nH]c1=O
22 µM | C/C=C/C(=O)OCCc1c(-c2ccccc2Cl)c2cc(Cl)ccc2[nH]c1=O
12 µM | O=c1c(CCO)c(-c2ccccc2Cl)c2cc(Cl)ccc2n1Cc1ccccc1
46 µM | O=C(OCCc1c(-c2ccccc2Cl)c2cc(Cl)ccc2[nH]c1=O)C1CCCC1
56 µM | O=C(/C=C/c1ccccc1)OCCc1c(-c2ccccc2Cl)c2cc(Cl)ccc2[nH]c1=O
62 µM | C/C=C(\C)C(=O)OCCc1c(-c2ccccc2Cl)c2cc(Cl)ccc2[nH]c1=O
58 µM | O=C(OCCc1c(-c2ccccc2Cl)c2cc(Cl)ccc2[nH]c1=O)c1ccco1

System: not listed separately
Test: Selectivity index, ratio of CC50 for human HepG2(2.2.15) cells to IC50 for Hepatitis B virus infected in human HepG2(2.2.15) cells assessed as inhibition of viral e antigen secretion
Assay type: functional
Conditions: not given
In short: (§2)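 Ratio of CC50 in HepG 2.2.15 cells to the IC50 for HBeAg or HBsAg secretion. Both values come from ELISA and cytotoxicity runs on the same cell line. Each input is the mean of two independent experiments.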

Structure (SMILES) | Selectivity Index
O=C(CCOc1ccccc1)OCCc1c(-c2ccccc2Cl)c2cc(Cl)ccc2[nH]c1=O | 1.3
C/C=C/C(=O)OCCc1c(-c2ccccc2Cl)c2cc(Cl)ccc2[nH]c1=O | 1.3
O=c1c(CCO)c(-c2ccccc2Cl)c2cc(Cl)ccc2n1Cc1ccccc1 | 2.2
CC(C)C(=O)OCCc1c(-c2ccccc2Cl)c2cc(Cl)ccc2[nH]c1=O | <1
CC(=O)NCC(=O)OCCc1c(-c2ccccc2Cl)c2cc(Cl)ccc2[nH]c1=O | <1
O=C(OCCc1c(-c2ccccc2Cl)c2cc(Cl)ccc2[nH]c1=O)C1CCCC1 | 1
CC(=O)OCCc1c(-c2ccccc2Cl)c2cc(Cl)ccc2[nH]c1=O | <1
O=C(O)Cc1c(-c2ccccc2Cl)c2cc(Cl)ccc2[nH]c1=O | <1
O=C(/C=C/c1ccccc1)OCCc1c(-c2ccccc2Cl)c2cc(Cl)ccc2[nH]c1=O | 4
O=C(/C=C/c1cccnc1)OCCc1c(-c2ccccc2Cl)c2cc(Cl)ccc2[nH]c1=O | <1
O=CCc1c(-c2ccccc2Cl)c2cc(Cl)ccc2[nH]c1=O | <1
C/C=C(\C)C(=O)OCCc1c(-c2ccccc2Cl)c2cc(Cl)ccc2[nH]c1=O | 5.6
COCC(=O)OCCc1c(-c2ccccc2Cl)c2cc(Cl)ccc2[nH]c1=O | <1
O=C(OCCc1c(-c2ccccc2Cl)c2cc(Cl)ccc2[nH]c1=O)c1ccco1 | 1.6
Nc1ccn([C@@H]2CS[C@H](CO)O2)c(=O)n1 [LAMIVUDINE] | 1

System: not listed separately
Test: Selectivity index, ratio of CC50 for human HepG2(2.2.15) cells to IC50 for Hepatitis B virus infected in human HepG2(2.2.15) cells assessed as inhibition of viral surface antigen secretion
Assay type: functional
Conditions: not given
In short: as §2

Structure (SMILES) | Selectivity Index
O=C(CCOc1ccccc1)OCCc1c(-c2ccccc2Cl)c2cc(Cl)ccc2[nH]c1=O | 1.4
C/C=C/C(=O)OCCc1c(-c2ccccc2Cl)c2cc(Cl)ccc2[nH]c1=O | 1.2
O=c1c(CCO)c(-c2ccccc2Cl)c2cc(Cl)ccc2n1Cc1ccccc1 | 2.2
CC(C)C(=O)OCCc1c(-c2ccccc2Cl)c2cc(Cl)ccc2[nH]c1=O | 1.7
CC(=O)NCC(=O)OCCc1c(-c2ccccc2Cl)c2cc(Cl)ccc2[nH]c1=O | 1.4
O=C(OCCc1c(-c2ccccc2Cl)c2cc(Cl)ccc2[nH]c1=O)C1CCCC1 | 1
CC(=O)OCCc1c(-c2ccccc2Cl)c2cc(Cl)ccc2[nH]c1=O | <1
O=C(O)Cc1c(-c2ccccc2Cl)c2cc(Cl)ccc2[nH]c1=O | 2.8
O=C(/C=C/c1ccccc1)OCCc1c(-c2ccccc2Cl)c2cc(Cl)ccc2[nH]c1=O | 7.6
O=C(/C=C/c1cccnc1)OCCc1c(-c2ccccc2Cl)c2cc(Cl)ccc2[nH]c1=O | 1.1
O=CCc1c(-c2ccccc2Cl)c2cc(Cl)ccc2[nH]c1=O | 1.6
C/C=C(\C)C(=O)OCCc1c(-c2ccccc2Cl)c2cc(Cl)ccc2[nH]c1=O | 6.1
COCC(=O)OCCc1c(-c2ccccc2Cl)c2cc(Cl)ccc2[nH]c1=O | 1.4
CC12CCC(C(=O)OCCc3c(-c4ccccc4Cl)c4cc(Cl)ccc4[nH]c3=O)(OC1=O)C2(C)C (stereo not drawn) | >1.2
O=C(OCCc1c(-c2ccccc2Cl)c2cc(Cl)ccc2[nH]c1=O)c1ccco1 | 1.9
O=c1c(CCO)c(-c2ccccc2Cl)c2cc(Cl)ccc2n1Cc1c(F)cccc1F | >2.6
Nc1ccn([C@@H]2CS[C@H](CO)O2)c(=O)n1 [LAMIVUDINE] | 1.1

System: Hepatitis B virus
Test: Antiviral activity against Hepatitis B virus infected in human HepG2(2.2.15) cells assessed as inhibition of viral surface antigen secretion after 6 days by ELISA
Assay type: functional, organism-based
Conditions: HepG2 2.2.15, 144 h
In short: as §1

Structure (SMILES) | IC50
CC(C)C(=O)OCCc1c(-c2ccccc2Cl)c2cc(Cl)ccc2[nH]c1=O | 37 µM
CC(=O)NCC(=O)OCCc1c(-c2ccccc2Cl)c2cc(Cl)ccc2[nH]c1=O | 74 µM
CC(=O)OCCc1c(-c2ccccc2Cl)c2cc(Cl)ccc2[nH]c1=O | 74 µM
O=C(O)Cc1c(-c2ccccc2Cl)c2cc(Cl)ccc2[nH]c1=O | 350 µM
Clc1ccc2nc3c(c(-c4ccccc4Cl)c2c1)CCS3 | > 2400 µM
O=C(/C=C/c1cccnc1)OCCc1c(-c2ccccc2Cl)c2cc(Cl)ccc2[nH]c1=O | 34 µM
O=CCc1c(-c2ccccc2Cl)c2cc(Cl)ccc2[nH]c1=O | 76 µM
COCC(=O)OCCc1c(-c2ccccc2Cl)c2cc(Cl)ccc2[nH]c1=O | 32 µM
CC12CCC(C(=O)OCCc3c(-c4ccccc4Cl)c4cc(Cl)ccc4[nH]c3=O)(OC1=O)C2(C)C (stereo not drawn) | 1500 µM
O=C(OCCc1c(-c2ccccc2Cl)c2cc(Cl)ccc2[nH]c1=O)c1cccs1 | > 1700 µM
Clc1ccc2nc3c(c(-c4ccccc4Cl)c2c1)CCO3 | > 280 µM
O=c1cc(-c2ccccc2Cl)c2cc(Cl)ccc2[nH]1 | 460 µM
O=c1c(CCO)c(-c2ccccc2Cl)c2cc(Cl)ccc2n1Cc1c(F)cccc1F | 87 µM
Nc1ccn([C@@H]2CS[C@H](CO)O2)c(=O)n1 [LAMIVUDINE] | 27000 µM

The next lines start with the values.

IC50 | Structure (SMILES)
33 µM | O=C(CCOc1ccccc1)OCCc1c(-c2ccccc2Cl)c2cc(Cl)ccc2[nH]c1=O
25 µM | C/C=C/C(=O)OCCc1c(-c2ccccc2Cl)c2cc(Cl)ccc2[nH]c1=O
12 µM | O=c1c(CCO)c(-c2ccccc2Cl)c2cc(Cl)ccc2n1Cc1ccccc1
46 µM | O=C(OCCc1c(-c2ccccc2Cl)c2cc(Cl)ccc2[nH]c1=O)C1CCCC1
30 µM | O=C(/C=C/c1ccccc1)OCCc1c(-c2ccccc2Cl)c2cc(Cl)ccc2[nH]c1=O
58 µM | C/C=C(\C)C(=O)OCCc1c(-c2ccccc2Cl)c2cc(Cl)ccc2[nH]c1=O
51 µM | O=C(OCCc1c(-c2ccccc2Cl)c2cc(Cl)ccc2[nH]c1=O)c1ccco1
